Source: ChEMBL document CHEMBL3867438, “Cytotoxic Tirucallane and Apotirucallane Triterpenoids from the Stems of Picrasma quassioides” (J Nat Prod, 2016)

Assay: Cytotoxicity against human MCF7 cells assessed as inhibition of cell proliferation after 48 hrs by MTT assay
Format: functional, cell-based
Conditions: MCF7, 48 h
Procedure, shortened: (§1)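 Cells grown in DMEM with 10% FBS, 100 U/mL penicillin, 100 μg/mL streptomycin, 37 °C, 5% CO2. Seeded 5 × 10^3 cells/well, 12 h, then exposed to compounds for 48 h. MTT (5 mg/mL stock) added for 4 h at 37 °C, formazan dissolved in DMSO, absorbance read at 570 nm. IC50 relative to untreated control. Triplicate, repeated twice; cis-platinum as positive control.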

| SMILES | IC50 |
| --- | --- |
| CO[C@@H]1O[C@H](C=C(C)C)C[C@H]1[C@@H]1CC[C@]2(C)C3=CC[C@H]4C(C)(C)[C@@H](O)CC[C@]4(C)[C@H]3CC[C@@]12C | > 10 µM |
| CCO[C@@H]1O[C@@H]([C@H](O)C(C)(C)O)C[C@H]1[C@@H]1CC[C@]2(C)C3=CC[C@H]4C(C)(C)C(=O)CC[C@]4(C)[C@H]3CC[C@@]12C | > 10 µM |
| CO[C@H]1O[C@@H](C=C(C)C)C[C@H]1[C@@H]1CC[C@]2(C)C3=CC[C@H]4C(C)(C)[C@@H](O)CC[C@]4(C)[C@H]3CC[C@@]12C | > 10 µM |
| CCO[C@@H]1O[C@H]([C@@H](O)C(C)(C)O)C[C@H]1[C@@H]1CC[C@]2(C)C3=CC[C@H]4C(C)(C)[C@@H](O)CC[C@]4(C)C3=CC[C@@]12C | > 10 µM |
| CC(C)=CCC[C@H](C(=O)O)[C@@H]1CC[C@]2(C)C3=CC[C@@H]4[C@](C)(CC[C@H](O)[C@]4(C)CO)[C@H]3CC[C@@]12C | > 10 µM |
| CCO[C@H]1O[C@@H]([C@H](O)C(C)(C)O)C[C@H]1[C@@H]1CC[C@]2(C)C3=CC[C@H]4C(C)(C)C(=O)CC[C@]4(C)[C@H]3CC[C@@]12C | > 10 µM |
| C[C@@H](C[C@@H](O)[C@H](O)C(C)(C)O)[C@@H]1CC=C2[C@]3(C)[C@H](O)C[C@H]4C(C)(C)C(=O)CC[C@]4(C)[C@H]3CC[C@]21C | > 10 µM |
| CCO[C@H]1O[C@H](C(C)(C)O)[C@@H](O)C[C@H]1[C@@H]1CC[C@]2(C)C3=CC[C@H]4C(C)(C)C(=O)CC[C@]4(C)[C@H]3CC[C@@]12C | > 10 µM |
| C[C@@H](C[C@@H](O)[C@H](O)C(C)(C)O)[C@@H]1CC=C2[C@]3(C)[C@H](O)[C@@H](O)[C@H]4C(C)(C)C(=O)CC[C@]4(C)[C@H]3CC[C@]21C | > 10 µM |
| CO[C@H]1O[C@H](C=C(C)C)C[C@H]1[C@@H]1CC[C@]2(C)C3=CC[C@H]4C(C)(C)[C@@H](O)CC[C@]4(C)[C@H]3CC[C@@]12C | > 10 µM |
| CCO[C@H]1O[C@H](C(C)(C)O)[C@@H](O)C[C@H]1[C@@H]1CC[C@]2(C)C3=CC(=O)[C@H]4C(C)(C)C(=O)CC[C@]4(C)[C@H]3CC[C@@]12C | > 10 µM |
| CCO[C@H]1O[C@@H]([C@H](O)C(C)(C)O)C[C@H]1[C@@H]1CC[C@]2(C)C3=CC[C@H]4C(C)(C)C(=O)CC[C@]4(C)C3=CC[C@@]12C | > 10 µM |
| CC1(C)OC[C@H]([C@@H]2CC[C@]3(C)C4=CC[C@H]5C(C)(C)[C@H](O)CC[C@]5(C)[C@H]4CC[C@@]23C)C[C@@H](O)[C@@H]1O | > 10 µM |
| CC(C)(O)[C@@H]1[C@@H](O)[C@H]([C@@H]2CC=C3[C@]4(C)[C@H](O)C[C@H]5C(C)(C)[C@H](O)CC[C@]5(C)[C@H]4CC[C@]32C)C[C@H]1O | > 10 µM |
| CC(C)(O)[C@H]1OC[C@H]([C@@H]2CC[C@]3(C)C4=CC[C@H]5C(C)(C)C(=O)CC[C@]5(C)[C@H]4CC[C@@]23C)C[C@H]1O | > 10 µM |
| C[C@@H](C[C@@H](O)[C@@H](O)C(C)(C)O)[C@@H]1CC[C@]2(C)C3=CC[C@H]4C(C)(C)C(=O)CC[C@]4(C)[C@H]3CC[C@@]12C | 8.5 µM |

Assay: Cytotoxicity against human MKN28 cells assessed as inhibition of cell proliferation after 48 hrs by MTT assay
Format: functional, cell-based
Conditions: MKN-28, 48 h
Procedure, shortened: as §1

| SMILES | IC50 |
| --- | --- |
| CO[C@@H]1O[C@H](C=C(C)C)C[C@H]1[C@@H]1CC[C@]2(C)C3=CC[C@H]4C(C)(C)[C@@H](O)CC[C@]4(C)[C@H]3CC[C@@]12C | 9.8 µM |
| CCO[C@@H]1O[C@@H]([C@H](O)C(C)(C)O)C[C@H]1[C@@H]1CC[C@]2(C)C3=CC[C@H]4C(C)(C)C(=O)CC[C@]4(C)[C@H]3CC[C@@]12C | > 10 µM |
| CO[C@H]1O[C@@H](C=C(C)C)C[C@H]1[C@@H]1CC[C@]2(C)C3=CC[C@H]4C(C)(C)[C@@H](O)CC[C@]4(C)[C@H]3CC[C@@]12C | > 10 µM |
| CCO[C@@H]1O[C@H]([C@@H](O)C(C)(C)O)C[C@H]1[C@@H]1CC[C@]2(C)C3=CC[C@H]4C(C)(C)[C@@H](O)CC[C@]4(C)C3=CC[C@@]12C | 9.1 µM |
| CC(C)=CCC[C@H](C(=O)O)[C@@H]1CC[C@]2(C)C3=CC[C@@H]4[C@](C)(CC[C@H](O)[C@]4(C)CO)[C@H]3CC[C@@]12C | 9.1 µM |
| CCO[C@H]1O[C@@H]([C@H](O)C(C)(C)O)C[C@H]1[C@@H]1CC[C@]2(C)C3=CC[C@H]4C(C)(C)C(=O)CC[C@]4(C)[C@H]3CC[C@@]12C | > 10 µM |
| C[C@@H](C[C@@H](O)[C@H](O)C(C)(C)O)[C@@H]1CC=C2[C@]3(C)[C@H](O)C[C@H]4C(C)(C)C(=O)CC[C@]4(C)[C@H]3CC[C@]21C | > 10 µM |
| CCO[C@H]1O[C@H](C(C)(C)O)[C@@H](O)C[C@H]1[C@@H]1CC[C@]2(C)C3=CC[C@H]4C(C)(C)C(=O)CC[C@]4(C)[C@H]3CC[C@@]12C | > 10 µM |
| C[C@@H](C[C@@H](O)[C@H](O)C(C)(C)O)[C@@H]1CC=C2[C@]3(C)[C@H](O)[C@@H](O)[C@H]4C(C)(C)C(=O)CC[C@]4(C)[C@H]3CC[C@]21C | > 10 µM |
| CO[C@H]1O[C@H](C=C(C)C)C[C@H]1[C@@H]1CC[C@]2(C)C3=CC[C@H]4C(C)(C)[C@@H](O)CC[C@]4(C)[C@H]3CC[C@@]12C | 8.8 µM |
| CCO[C@H]1O[C@H](C(C)(C)O)[C@@H](O)C[C@H]1[C@@H]1CC[C@]2(C)C3=CC(=O)[C@H]4C(C)(C)C(=O)CC[C@]4(C)[C@H]3CC[C@@]12C | 8.2 µM |
| CCO[C@H]1O[C@@H]([C@H](O)C(C)(C)O)C[C@H]1[C@@H]1CC[C@]2(C)C3=CC[C@H]4C(C)(C)C(=O)CC[C@]4(C)C3=CC[C@@]12C | 8.3 µM |
| CC1(C)OC[C@H]([C@@H]2CC[C@]3(C)C4=CC[C@H]5C(C)(C)[C@H](O)CC[C@]5(C)[C@H]4CC[C@@]23C)C[C@@H](O)[C@@H]1O | > 10 µM |
| CC(C)(O)[C@@H]1[C@@H](O)[C@H]([C@@H]2CC=C3[C@]4(C)[C@H](O)C[C@H]5C(C)(C)[C@H](O)CC[C@]5(C)[C@H]4CC[C@]32C)C[C@H]1O | > 10 µM |
| CC(C)(O)[C@H]1OC[C@H]([C@@H]2CC[C@]3(C)C4=CC[C@H]5C(C)(C)C(=O)CC[C@]5(C)[C@H]4CC[C@@]23C)C[C@H]1O | > 10 µM |
| C[C@@H](C[C@@H](O)[C@@H](O)C(C)(C)O)[C@@H]1CC[C@]2(C)C3=CC[C@H]4C(C)(C)C(=O)CC[C@]4(C)[C@H]3CC[C@@]12C | 6.9 µM |

Assay: Cytotoxicity against human A549 cells assessed as inhibition of cell proliferation after 48 hrs by MTT assay
Format: functional, cell-based
Conditions: A549, 48 h
Procedure, shortened: as §1

| SMILES | IC50 |
| --- | --- |
| CO[C@@H]1O[C@H](C=C(C)C)C[C@H]1[C@@H]1CC[C@]2(C)C3=CC[C@H]4C(C)(C)[C@@H](O)CC[C@]4(C)[C@H]3CC[C@@]12C | > 10 µM |
| CCO[C@@H]1O[C@@H]([C@H](O)C(C)(C)O)C[C@H]1[C@@H]1CC[C@]2(C)C3=CC[C@H]4C(C)(C)C(=O)CC[C@]4(C)[C@H]3CC[C@@]12C | > 10 µM |
| CO[C@H]1O[C@@H](C=C(C)C)C[C@H]1[C@@H]1CC[C@]2(C)C3=CC[C@H]4C(C)(C)[C@@H](O)CC[C@]4(C)[C@H]3CC[C@@]12C | > 10 µM |
| CCO[C@@H]1O[C@H]([C@@H](O)C(C)(C)O)C[C@H]1[C@@H]1CC[C@]2(C)C3=CC[C@H]4C(C)(C)[C@@H](O)CC[C@]4(C)C3=CC[C@@]12C | > 10 µM |
| CC(C)=CCC[C@H](C(=O)O)[C@@H]1CC[C@]2(C)C3=CC[C@@H]4[C@](C)(CC[C@H](O)[C@]4(C)CO)[C@H]3CC[C@@]12C | > 10 µM |
| CCO[C@H]1O[C@@H]([C@H](O)C(C)(C)O)C[C@H]1[C@@H]1CC[C@]2(C)C3=CC[C@H]4C(C)(C)C(=O)CC[C@]4(C)[C@H]3CC[C@@]12C | > 10 µM |
| C[C@@H](C[C@@H](O)[C@H](O)C(C)(C)O)[C@@H]1CC=C2[C@]3(C)[C@H](O)C[C@H]4C(C)(C)C(=O)CC[C@]4(C)[C@H]3CC[C@]21C | > 10 µM |
| CCO[C@H]1O[C@H](C(C)(C)O)[C@@H](O)C[C@H]1[C@@H]1CC[C@]2(C)C3=CC[C@H]4C(C)(C)C(=O)CC[C@]4(C)[C@H]3CC[C@@]12C | > 10 µM |
| C[C@@H](C[C@@H](O)[C@H](O)C(C)(C)O)[C@@H]1CC=C2[C@]3(C)[C@H](O)[C@@H](O)[C@H]4C(C)(C)C(=O)CC[C@]4(C)[C@H]3CC[C@]21C | > 10 µM |
| CO[C@H]1O[C@H](C=C(C)C)C[C@H]1[C@@H]1CC[C@]2(C)C3=CC[C@H]4C(C)(C)[C@@H](O)CC[C@]4(C)[C@H]3CC[C@@]12C | > 10 µM |
| CCO[C@H]1O[C@H](C(C)(C)O)[C@@H](O)C[C@H]1[C@@H]1CC[C@]2(C)C3=CC(=O)[C@H]4C(C)(C)C(=O)CC[C@]4(C)[C@H]3CC[C@@]12C | > 10 µM |
| CCO[C@H]1O[C@@H]([C@H](O)C(C)(C)O)C[C@H]1[C@@H]1CC[C@]2(C)C3=CC[C@H]4C(C)(C)C(=O)CC[C@]4(C)C3=CC[C@@]12C | > 10 µM |
| CC1(C)OC[C@H]([C@@H]2CC[C@]3(C)C4=CC[C@H]5C(C)(C)[C@H](O)CC[C@]5(C)[C@H]4CC[C@@]23C)C[C@@H](O)[C@@H]1O | > 10 µM |
| CC(C)(O)[C@@H]1[C@@H](O)[C@H]([C@@H]2CC=C3[C@]4(C)[C@H](O)C[C@H]5C(C)(C)[C@H](O)CC[C@]5(C)[C@H]4CC[C@]32C)C[C@H]1O | > 10 µM |
| CC(C)(O)[C@H]1OC[C@H]([C@@H]2CC[C@]3(C)C4=CC[C@H]5C(C)(C)C(=O)CC[C@]5(C)[C@H]4CC[C@@]23C)C[C@H]1O | > 10 µM |
| C[C@@H](C[C@@H](O)[C@@H](O)C(C)(C)O)[C@@H]1CC[C@]2(C)C3=CC[C@H]4C(C)(C)C(=O)CC[C@]4(C)[C@H]3CC[C@@]12C | 8 µM |
